Assay results from ChEMBL document CHEMBL4251575, “Design, synthesis, and biological evaluation of 1,3-diarylisoquinolines as novel topoisomerase I catalytic inhibitors” (Eur J Med Chem, 2018).
The source made the active and inactive calls. The rule behind the calls is not given here.

What was measured:
[1] = target: DNA topoisomerase 2-alpha (Homo sapiens) (UniProt P11388); test: Inhibition of human DNA topoisomerase 2 alpha-mediated DNA relaxation at 20 uM incubated for 30 mins using pBR322 DNA substrate by ethidium bromide dye-based agarose gel electrophoresis
Chain of DNA topoisomerase 2-alpha (Homo sapiens) (P11388 whole entry): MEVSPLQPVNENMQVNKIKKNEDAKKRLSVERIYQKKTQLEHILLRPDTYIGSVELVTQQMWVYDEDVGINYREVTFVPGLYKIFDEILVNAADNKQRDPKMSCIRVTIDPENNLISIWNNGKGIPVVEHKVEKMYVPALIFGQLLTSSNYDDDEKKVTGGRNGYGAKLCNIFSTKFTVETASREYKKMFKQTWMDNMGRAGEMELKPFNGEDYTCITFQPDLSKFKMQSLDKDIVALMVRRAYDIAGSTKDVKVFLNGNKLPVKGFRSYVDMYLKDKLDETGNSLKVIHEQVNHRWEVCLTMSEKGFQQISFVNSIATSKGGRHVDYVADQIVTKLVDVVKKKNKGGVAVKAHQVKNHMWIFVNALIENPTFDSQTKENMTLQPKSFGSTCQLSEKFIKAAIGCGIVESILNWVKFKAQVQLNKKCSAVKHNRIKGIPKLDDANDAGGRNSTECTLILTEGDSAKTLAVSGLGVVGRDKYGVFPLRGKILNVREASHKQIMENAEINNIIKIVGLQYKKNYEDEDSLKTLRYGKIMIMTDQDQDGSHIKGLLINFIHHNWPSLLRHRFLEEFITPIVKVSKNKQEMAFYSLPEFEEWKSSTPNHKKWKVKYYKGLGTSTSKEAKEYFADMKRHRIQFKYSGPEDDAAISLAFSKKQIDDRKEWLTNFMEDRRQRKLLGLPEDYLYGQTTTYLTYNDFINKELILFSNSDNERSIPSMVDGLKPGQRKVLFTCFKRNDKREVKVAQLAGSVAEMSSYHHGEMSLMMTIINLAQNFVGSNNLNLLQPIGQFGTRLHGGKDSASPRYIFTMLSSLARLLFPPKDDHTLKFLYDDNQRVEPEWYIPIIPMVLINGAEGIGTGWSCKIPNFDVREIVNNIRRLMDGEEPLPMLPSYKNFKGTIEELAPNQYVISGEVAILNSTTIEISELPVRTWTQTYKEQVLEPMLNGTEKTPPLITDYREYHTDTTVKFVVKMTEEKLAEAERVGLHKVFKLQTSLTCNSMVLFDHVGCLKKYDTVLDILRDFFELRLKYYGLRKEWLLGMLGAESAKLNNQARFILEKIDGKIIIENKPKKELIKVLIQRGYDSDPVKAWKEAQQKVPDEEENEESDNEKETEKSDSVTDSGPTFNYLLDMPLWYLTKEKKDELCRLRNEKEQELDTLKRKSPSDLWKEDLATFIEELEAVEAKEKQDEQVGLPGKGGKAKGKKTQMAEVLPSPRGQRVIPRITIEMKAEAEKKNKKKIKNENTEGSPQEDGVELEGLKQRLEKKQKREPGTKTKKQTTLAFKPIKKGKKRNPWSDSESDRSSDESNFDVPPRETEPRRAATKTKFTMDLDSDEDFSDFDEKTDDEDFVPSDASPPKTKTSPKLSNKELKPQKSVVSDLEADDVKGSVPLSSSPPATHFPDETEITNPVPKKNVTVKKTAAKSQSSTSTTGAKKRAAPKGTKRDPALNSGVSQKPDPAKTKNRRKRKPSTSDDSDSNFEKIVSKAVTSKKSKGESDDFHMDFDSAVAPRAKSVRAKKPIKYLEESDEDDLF
Method in brief: (§1)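 Stopped with EDTA and run on 1% agarose/TAE at 25 V for 4 h. EtBr-stained; supercoiled DNA quantified as % inhibition. Relative values are the ratio to the etoposide control.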

[2] = target: DNA topoisomerase 2-alpha (Homo sapiens) (UniProt P11388); test: Inhibition of human DNA topoisomerase 2 alpha-mediated DNA relaxation at 100 uM incubated for 30 mins using pBR322 DNA substrate by ethidium bromide dye-based agarose gel electrophoresis; method in brief: as §1
[3] = target: T1, DNA topoisomerase 1 (Homo sapiens) (UniProt P11387); test: Inhibition of human recombinant DNA topoisomerase 1-mediated DNA relaxation at 20 uM incubated for 30 mins using pBR322 DNA substrate by ethidium bromide dye-based agarose gel electrophoresis relative to control camptothecin
T1 sequence (whole entry): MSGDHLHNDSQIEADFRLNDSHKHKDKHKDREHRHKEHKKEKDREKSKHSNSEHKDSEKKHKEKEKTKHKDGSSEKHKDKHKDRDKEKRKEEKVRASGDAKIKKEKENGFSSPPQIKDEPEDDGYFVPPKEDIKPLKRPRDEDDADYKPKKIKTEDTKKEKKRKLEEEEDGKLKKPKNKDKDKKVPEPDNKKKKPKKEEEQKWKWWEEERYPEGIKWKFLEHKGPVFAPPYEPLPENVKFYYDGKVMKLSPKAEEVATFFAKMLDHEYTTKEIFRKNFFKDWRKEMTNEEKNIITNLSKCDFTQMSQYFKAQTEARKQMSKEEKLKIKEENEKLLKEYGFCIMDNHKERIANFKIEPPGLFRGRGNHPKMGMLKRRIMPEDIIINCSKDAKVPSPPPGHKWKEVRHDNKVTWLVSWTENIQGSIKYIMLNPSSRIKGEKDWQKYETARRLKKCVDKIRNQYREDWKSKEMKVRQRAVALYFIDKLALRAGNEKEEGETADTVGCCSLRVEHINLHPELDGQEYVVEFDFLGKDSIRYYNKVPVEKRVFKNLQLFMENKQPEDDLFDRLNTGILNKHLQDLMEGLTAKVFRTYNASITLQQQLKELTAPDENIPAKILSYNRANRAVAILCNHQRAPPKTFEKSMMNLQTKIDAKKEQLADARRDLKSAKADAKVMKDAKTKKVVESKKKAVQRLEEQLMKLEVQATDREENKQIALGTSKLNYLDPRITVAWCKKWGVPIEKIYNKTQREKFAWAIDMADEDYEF
Method in brief: (§2)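 pBR322 (100 ng) with recombinant human topo I (0.4 units) in 10 mM Tris-HCl pH 7.9, 150 mM NaCl, 0.1% BSA, 1 mM spermidine, 5% glycerol, 30 min at 37 °C. Stopped with sarcosyl/glycerol/dye and run on 1% agarose/TAE at 15 V for 7 h. EtBr-stained; supercoiled DNA quantified as % inhibition. Relative values are the ratio to the camptothecin control.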

[4] = target: T1, DNA topoisomerase 1 (Homo sapiens); test: Inhibition of human recombinant DNA topoisomerase 1-mediated DNA relaxation at 20 uM incubated for 30 mins using pBR322 DNA substrate by ethidium bromide dye-based agarose gel electrophoresis; method in brief: as §2
[5] = tested on: MCF-10A; test: Cytotoxicity against human MCF10A cells after 72 hrs by cell counting kit-8 analysis; type: cell-based
Method in brief: (§3)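 Cells seeded at 2×10^5 or 1×10^5 per well, grown overnight in medium with 10% FBS at 37 °C, 5% CO₂, then FBS-starved 4 h. Graded compound concentrations given for 72 h. CCK-8 then added for 4 h and absorbance read at 450 nm. IC50 from a four-parameter logistic fit; mean ± S.D. of three experiments, each in triplicate.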

[6] = target: T1, DNA topoisomerase 1 (Homo sapiens); test: Inhibition of human recombinant DNA topoisomerase 1-mediated DNA relaxation at 100 uM incubated for 30 mins using pBR322 DNA substrate by ethidium bromide dye-based agarose gel electrophoresis; method in brief: as §2
[7] = target: DNA topoisomerase 2-alpha (Homo sapiens) (UniProt P11388); test: Inhibition of human DNA topoisomerase 2 alpha-mediated DNA relaxation at 20 uM incubated for 30 mins using pBR322 DNA substrate by ethidium bromide dye-based agarose gel electrophoresis relative to control etoposide; method in brief: as §1
[8] = tested on: HCT-15; test: Cytotoxicity against human HCT15 cells after 72 hrs by cell counting kit-8 analysis; type: functional, cell-based; conditions: HCT-15, 72 h; method in brief: as §3
[9] = tested on: T47D; test: Cytotoxicity against human T47D cells after 72 hrs by cell counting kit-8 analysis; type: functional, cell-based; method in brief: as §3
[10] = target: T1, DNA topoisomerase 1 (Homo sapiens); test: Inhibition of human recombinant DNA topoisomerase 1-mediated DNA relaxation at 100 uM incubated for 30 mins using pBR322 DNA substrate by ethidium bromide dye-based agarose gel electrophoresis relative to control camptothecin; method in brief: as §2
[11] = target: DNA topoisomerase 2-alpha (Homo sapiens) (UniProt P11388); test: Inhibition of human DNA topoisomerase 2 alpha-mediated DNA relaxation at 100 uM incubated for 30 mins using pBR322 DNA substrate by ethidium bromide dye-based agarose gel electrophoresis relative to control etoposide; method in brief: as §1
[12] = tested on: DU-145; test: Cytotoxicity against human DU145 cells after 72 hrs by cell counting kit-8 analysis; type: functional, cell-based; conditions: DU-145, 72 h; method in brief: as §3
[13] = organism: Sus scrofa; test: Inhibition of porcine brain tubulin polymerization at 10 uM after 61 mins by spectroscopic analysis
Method in brief: (§4)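 Porcine brain tubulin at 1.5 mg/mL final in cold PEM buffer (80 mM Na-PIPES pH 6.9, 1 mM MgCl₂, 30% glycerol, 1 mM EGTA) with 1 mM GTP. Compounds were dissolved in DMSO and diluted in PEM. They were pre-warmed 2 min at 37 °C before tubulin was added. DMSO vehicle and paclitaxel controls. A340 was read each minute for 61 min at 37 °C.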

[14] = organism: Sus scrofa; test: Induction of porcine brain tubulin polymerization at 10 uM after 61 mins by spectroscopic analysis; method in brief: as §4

| SMILES | inhibition [1] | inhibition [2] | Ratio [3] | inhibition [4] | IC50 [5] | inhibition [6] | Ratio [7] | IC50 [8] | IC50 [9] | Ratio [10] | Ratio [11] | IC50 [12] | inhibition [13] | Tubulin polymerization induction [14] |
| --- | --- | --- | --- | --- | --- | --- | --- | --- | --- | --- | --- | --- | --- | --- |
| COc1ccc(-c2cc3cc(C)ccc3c(-c3cccc(OCCCN(C)C)c3)n2)c(C)c1 | 10.5% | 40.9% | 0 | 0% | 6.07 µM | 39.3% | 0.28 | 0.87 µM | 0.29 µM | 0.6 | 0.67 |  |  |  |
| COc1ccc(-c2cc3ccccc3c(-c3cccc(OC)c3)n2)cc1 |  | 0% | 0 | 0% | > 50 µM | 43.2% |  | 1.3 µM | 0.86 µM | 0.58 | 0 | > 50 µM |  |  |
| COc1cc(OC)cc(-c2cc3ccccc3c(-c3cccc(OC)c3)n2)c1 |  | 16.7% |  |  | > 50 µM | 0% |  | 1.17 µM | 1.12 µM | 0 | 0.26 |  |  |  |
| COc1cc(OC)cc(-c2cc3ccccc3c(-c3cccc(O)c3)n2)c1 | 30.9% | 37.3% |  |  | 6.77 µM | 0% | 0.9 | 0.84 µM | 0.76 µM | 0 | 0.59 |  | inactive | inactive |
| COc1cccc(-c2nc(-c3ccc(OC)c(OC)c3)cc3cc(C)ccc23)c1 |  | 0% |  |  | > 50 µM | 2.9% |  | 1.84 µM | 7.86 µM | 0.05 | 0 | > 50 µM |  |  |
| COc1ccc(-c2cc3cc(C)ccc3c(-c3ccc(OCCN(C)C)cc3)n2)cc1OC | 15.3% | 75.8% | 0 | 0% | 5.31 µM | 79.6% | 0.41 | 0.97 µM | 2.33 µM | 1.22 | 1.24 |  |  |  |
| COc1ccc(-c2cc3cc(C)ccc3c(-c3cccc(O)c3)n2)c(C)c1 |  | 12.3% | 2.46 | 70.4% | 5.05 µM | 73.4% |  | 1.75 µM | 0.56 µM | 1.13 | 0.2 |  | Active | inactive |
| COc1cc(OC)cc(-c2cc3ccccc3c(-c3cccc(N)c3)n2)c1 |  | 23.6% |  |  | > 50 µM | 0% |  | 4.08 µM | 0.98 µM | 0 | 0.37 |  |  |  |
| COc1ccc(-c2cc3cc(C)ccc3c(-c3cccc(O)c3)n2)cc1OC | 0.4% | 34.5% |  |  | 13.5 µM | 1.7% | 0.01 | 0.37 µM | 4.34 µM | 0.03 | 0.38 | 6.51 µM |  |  |
| COc1cc(OC)cc(-c2cc3ccccc3c(-c3ccc(O)cc3)n2)c1 | 40% | 51.2% |  |  | 7.28 µM | 0% | 1.17 | 2.78 µM | 0.78 µM | 0 | 0.82 |  | inactive | inactive |
| COc1ccc(-c2cc3ccccc3c(-c3cccc(O)c3)n2)cc1 | 0% | 84.3% |  |  | 7.83 µM | 9.4% | 0 | 1.2 µM | 0.58 µM | 0.12 | 1.07 | 5.36 µM |  |  |
| COc1ccc(-c2cc3cc(C)ccc3c(-c3cccc(OCCN(C)C)c3)n2)c(C)c1 | 13.2% | 49.6% |  |  | 6.35 µM | 3.7% | 0.35 | 2.2 µM | 0.6 µM | 0.05 | 0.81 |  |  |  |
